Experimental data as given in article PMC9099118 (Clinical and Translational Science, 2022).
“Also recorded” adds a separate entry of the source.

Tests used:
[1] = Phase I plasma pharmacokinetics after single; format: in vivo, human; settings: for Cmax: plasma; for T max: median; for AR (Cmin): Cmin Day 14/Cmin Day 1, mean; for Cmax, Day 1 / Cmin, Day 1: first dose; for AUCtau, Day14 / Cmax, Day 14 / Cmin, Day 14: steady-state
Summary of the method: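 Randomized, placebo-controlled, blinded study in healthy adults aged 18–65. Part A gave single inhaled doses of 0.15–15 mg; Part B gave 1, 3 or 10 mg q.d. or 15 mg b.i.d. for 14 days via a capsule dry-powder inhaler, each dose over 15 (±5) min. Serial plasma samples were taken from pre-dose to Day 15 (Part A) or Day 42 (Part B). Drug was assayed by HPLC-MS/MS (LLOQ 10 pg/mL). Accumulation ratio = Cmin Day 14/Cmin Day 1.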

[2] = system: rat model of asthma; settings: inhalation dosing; cited from earlier work
[3] = system: fractional exhaled nitric oxide (FeNO); settings: patients with mild asthma, inhaled; cited from earlier work
[4] = target: JAK1; settings: cited from earlier work
[5] = Phase I safety: laboratory tests; format: in vivo, human
Summary of the method: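 Healthy volunteers in single- and multiple-ascending inhaled-dose cohorts, randomized against placebo and blinded to investigator and subject. All dosed subjects were analysed. Change from baseline was assessed in vital signs, 12-lead ECG, spirometry and laboratory tests. Lab monitoring for JAK-related toxicity covered reticulocyte counts, lymphocyte subsets and fasting lipids.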

[6] = Scintigraphy study: plasma PK and safety; format: in vivo, human; settings: single 1 mg radiolabeled dose
[7] = Part A SAD, range across dose levels

CN(CCC#N)C1CCN(C(=O)Cn2cc(NC(=O)c3cnn4cccnc34)c(-c3cc(Cl)ccc3OC(F)F)n2)CC1 [GDC‐0214]
Cmax ([1]; Part A SAD, 0.15 mg single inhaled dose, mean): 0.0702 ng/mL | T max ([1]; Part A SAD, 0.15 mg): 0.283 h | Cmax ([1]; Part A SAD, 0.5 mg single inhaled dose, mean): 0.301 ng/mL | AUCinf ([1]; Part A SAD, 0.5 mg, mean): 2.458 ng·h/mL | CL/F ([1]; Part A SAD, 0.5 mg, mean): 227 L/h | T 1/2 ([1]; Part A SAD, 0.5 mg, mean): 37.3 h | Vz/F ([1]; Part A SAD, 0.5 mg, mean): 12264 L | T max ([1]; Part A SAD, 0.5 mg): 0.267 h | Cmax ([1]; Part A SAD, 1.5 mg single inhaled dose, mean): 0.763 ng/mL | AUCinf ([1]; Part A SAD, 1.5 mg, mean): 7.32 ng·h/mL | CL/F ([1]; Part A SAD, 1.5 mg, mean): 220 L/h | T 1/2 ([1]; Part A SAD, 1.5 mg, mean): 38.7 h | Vz/F ([1]; Part A SAD, 1.5 mg, mean): 12620 L | T max ([1]; Part A SAD, 1.5 mg): 0.517 h | Cmax ([1]; Part A SAD, 5 mg single inhaled dose, mean): 2.883 ng/mL | AUCinf ([1]; Part A SAD, 5 mg, mean): 34.727 ng·h/mL | CL/F ([1]; Part A SAD, 5 mg, mean): 149 L/h | T 1/2 ([1]; Part A SAD, 5 mg, mean): 36.5 h | Vz/F ([1]; Part A SAD, 5 mg, mean): 7744 L | T max ([1]; Part A SAD, 5 mg): 0.458 h | Cmax ([1]; Part A SAD, 15 mg single inhaled dose, mean): 7.27 ng/mL | AUCinf ([1]; Part A SAD, 15 mg, mean): 96.038 ng·h/mL | CL/F ([1]; Part A SAD, 15 mg, mean): 158 L/h | T 1/2 ([1]; Part A SAD, 15 mg, mean): 39.7 h | Vz/F ([1]; Part A SAD, 15 mg, mean): 9116 L | T max ([1]; Part A SAD, 15 mg): 0.500 h | dose proportionality of mean Cmax and AUC0-inf ([1]; Part A SAD, across cohorts): approximately dose‐proportional | mean CL/F [1, 7]: 149 to 227 L/h | mean apparent volume of distribution (Vz/F) [1, 7]: 7740–12,600 L | t 1/2 ([1]; Part B MAD, 1 mg q.d. for 14 days, mean): 38.5 h | AR (Cmin) ([1]; Part B MAD, 1 mg q.d.): 3.0 | Cmax, Day 1 ([1]; Part B MAD, 1 mg q.d., mean): 0.581 ng/mL | Cmin, Day 1 ([1]; Part B MAD, 1 mg q.d., mean): 0.0594 ng/mL | AUCtau, Day1 ([1]; Part B MAD, 1 mg q.d., mean): 2910 pg·h/mL | AUCtau, Day14 ([1]; Part B MAD, 1 mg q.d., mean): 5969 pg·h/mL | Cmax, Day 14 ([1]; Part B MAD, 1 mg q.d., mean): 810 pg/mL | Cmin, Day 14 ([1]; Part B MAD, 1 mg q.d., mean): 0.167 ng/mL | t 1/2 ([1]; Part B MAD, 3 mg q.d. for 14 days, mean (N 5)): 32.0 h | AR (Cmin) ([1]; Part B MAD, 3 mg q.d.): 2.79 | Cmax, Day 1 ([1]; Part B MAD, 3 mg q.d., mean): 1.51 ng/mL | Cmin, Day 1 ([1]; Part B MAD, 3 mg q.d., mean): 0.164 ng/mL | AUCtau, Day1 ([1]; Part B MAD, 3 mg q.d., mean): 8080 pg·h/mL | AUCtau, Day14 ([1]; Part B MAD, 3 mg q.d., mean): 15,794 pg.h/mL | Cmax, Day 14 ([1]; Part B MAD, 3 mg q.d., mean): 2115 pg/mL | Cmin, Day 14 ([1]; Part B MAD, 3 mg q.d., mean): 0.45 ng/mL | t 1/2 ([1]; Part B MAD, 10 mg q.d. for 14 days, mean): 40.8 h | AR (Cmin) ([1]; Part B MAD, 10 mg q.d.): 3.47 | Cmax, Day 1 ([1]; Part B MAD, 10 mg q.d., mean): 3.77 ng/mL | Cmin, Day 1 ([1]; Part B MAD, 10 mg q.d., mean): 0.517 ng/mL | AUCtau, Day1 ([1]; Part B MAD, 10 mg q.d., mean): 21,300 pg.h/mL | AUCtau, Day14 ([1]; Part B MAD, 10 mg q.d., mean): 52,824 pg.h/mL | Cmax, Day 14 ([1]; Part B MAD, 10 mg q.d., mean): 5982 pg/mL | Cmin, Day 14 ([1]; Part B MAD, 10 mg q.d., mean): 1.78 ng/mL | t 1/2 ([1]; Part B MAD, 15 mg b.i.d. for 14 days, mean): 56.9 h | AR (Cmin) ([1]; Part B MAD, 15 mg b.i.d.): 2.49 | Cmax, Day 1 ([1]; Part B MAD, 15 mg b.i.d., mean): 6.08 ng/mL | Cmin, Day 1 ([1]; Part B MAD, 15 mg b.i.d., mean): 2.09 ng/mL | AUCtau, Day1 ([1]; Part B MAD, 15 mg b.i.d., mean): 39,500 pg.h/mL | AUCtau, Day14 ([1]; Part B MAD, 15 mg b.i.d., mean): 79,907 pg.h/mL | Cmax, Day 14 ([1]; Part B MAD, 15 mg b.i.d., mean): 12,423 pg/mL | Cmin, Day 14 ([1]; Part B MAD, 15 mg b.i.d., mean): 5.26 ng/mL | dose proportionality of Cmax and AUCtau ([1]; Part B MAD, across the three q.d. cohorts): approximately dose‐proportional | steady-state concentrations achieved by ([1]; Part B MAD, q.d. or b.i.d. dosing): ≤ 6 days | time of peak plasma concentrations post-dose ([1]; after inhalation, across cohorts): 15 to 30 min | eosinophil recruitment [2]: suppressed | fractional exhaled nitric oxide (FeNO) [3]: reduced; also recorded: dose‐dependent decreases | plasma protein binding-corrected cellular 50% inhibitory concentration of JAK1 [4]: 97,000 pg/mL | changes in laboratory parameters, ECGs, or vital signs ([5]; Parts A and B): no clinically relevant changes | changes in CD4T cells, CD8T cells, or B cells ([5]; compared to placebo, GDC-0214-treated cohorts): no significant changes | changes from baseline in levels of NK cells, reticulocytes, or low-density lipoprotein cholesterol ([5]; indicators of systemic effects of JAK1 inhibition): no significant changes | tolerability [6]: well tolerated
